Assays:
[1] = Apparent oral bioavailability in rat at 2 mg/kg; format: ADME, organism-based; conditions: in vivo, read-out: Fapp
[2] = Volume of distribution at steady state in Beagle dog at 0.5 mg/kg, iv; format: ADME, organism-based, Canis lupus familiaris; parameters: dose 0.5 mg/kg, route intravenous; conditions: in vivo, read-out: Vdss
How it was run: (§1)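 Single intravenous dose in 10% N,N-dimethylacetamide, 10% ethanol, 30% propylene glycol, 50% water: 1 mg/kg mouse; 0.5 mg/kg rat, beagle dog, cynomolgus monkey. Plasma clearance also given as percent of hepatic blood flow.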

[3] = Clearance in mouse at 1 mg/kg, iv; format: ADME, organism-based; parameters: dose 1 mg/kg, route intravenous; conditions: in vivo; how it was run: as §1
Cytochrome P450 3A4 = Cytochrome P450 3A4 (Homo sapiens, UniProt P08684); test: Inhibition of CYP3A4; format: ADME
Sequence of Cytochrome P450 3A4 (P08684 whole entry): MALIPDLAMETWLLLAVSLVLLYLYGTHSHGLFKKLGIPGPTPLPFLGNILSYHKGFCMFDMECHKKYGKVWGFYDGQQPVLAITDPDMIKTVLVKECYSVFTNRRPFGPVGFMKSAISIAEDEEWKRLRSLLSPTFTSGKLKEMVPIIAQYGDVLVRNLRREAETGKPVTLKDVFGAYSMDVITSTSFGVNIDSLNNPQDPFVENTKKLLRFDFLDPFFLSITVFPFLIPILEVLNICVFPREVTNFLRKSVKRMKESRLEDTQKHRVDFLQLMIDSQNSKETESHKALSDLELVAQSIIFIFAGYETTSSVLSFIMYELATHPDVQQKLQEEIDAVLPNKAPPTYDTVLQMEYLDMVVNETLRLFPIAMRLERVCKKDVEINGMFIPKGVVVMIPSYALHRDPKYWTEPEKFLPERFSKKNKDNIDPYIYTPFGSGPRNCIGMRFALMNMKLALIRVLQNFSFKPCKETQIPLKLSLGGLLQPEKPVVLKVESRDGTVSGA

[4] = Fraction unbound in cynomolgus monkey plasma; format: ADME, cell-free, Macaca fascicularis
[5] = Apparent oral bioavailability in cynomolgus monkey at 2 mg/kg; format: ADME, organism-based, Macaca fascicularis; conditions: in vivo, read-out: Fapp
[6] = target: T1, C-X-C chemokine receptor type 3 (Mus musculus, UniProt O88410); test: Receptor occupancy of CXCR3 in mouse whole blood assessed as inhibition of ITAC binding by fluorescence quenching based FACS analysis
T1 sequence (O88410 whole entry): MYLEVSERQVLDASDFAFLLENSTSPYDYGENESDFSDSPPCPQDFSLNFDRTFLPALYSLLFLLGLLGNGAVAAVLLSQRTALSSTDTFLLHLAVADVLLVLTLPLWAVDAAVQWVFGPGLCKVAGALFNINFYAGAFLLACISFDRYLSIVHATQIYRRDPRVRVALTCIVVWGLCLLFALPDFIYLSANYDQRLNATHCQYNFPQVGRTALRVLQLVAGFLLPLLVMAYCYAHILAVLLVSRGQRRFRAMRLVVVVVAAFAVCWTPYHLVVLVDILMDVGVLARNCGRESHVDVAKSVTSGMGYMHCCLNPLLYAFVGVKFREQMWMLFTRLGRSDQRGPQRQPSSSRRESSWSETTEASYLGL

[7] = Clearance in Beagle dog at 0.5 mg/kg, iv; format: ADME, organism-based, Canis lupus familiaris; parameters: dose 0.5 mg/kg, route intravenous; conditions: in vivo; how it was run: as §1
Blood [8] = test: Drug level in C57BL/6 mouse blood at 10 mg/kg, sc after 1 hr; format: ADME, organism-based; parameters: dose 10 mg/kg, route subcutaneous; conditions: in vivo
How it was run: (§2)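 C57BL/6 mice given bleomycin intra-tracheally and dosed subcutaneously by osmotic mini-pump for 6 days; plasma collected to measure drug level, reported 1 h post dose.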

[9] = Clearance in cynomolgus monkey at 0.5 mg/kg, iv; format: ADME, organism-based, Macaca fascicularis; parameters: dose 0.5 mg/kg, route intravenous; conditions: in vivo; how it was run: as §1
[10] = Mean residence time in mouse at 1 mg/kg, iv; format: ADME, organism-based; parameters: dose 1 mg/kg, route intravenous; conditions: in vivo; how it was run: as §1
[11] = target: T2, C-X-C chemokine receptor type 3 (Homo sapiens, UniProt P49682); test: Displacement of [125I]-IP-10 from CXCR3
T2 sequence (P49682 whole entry): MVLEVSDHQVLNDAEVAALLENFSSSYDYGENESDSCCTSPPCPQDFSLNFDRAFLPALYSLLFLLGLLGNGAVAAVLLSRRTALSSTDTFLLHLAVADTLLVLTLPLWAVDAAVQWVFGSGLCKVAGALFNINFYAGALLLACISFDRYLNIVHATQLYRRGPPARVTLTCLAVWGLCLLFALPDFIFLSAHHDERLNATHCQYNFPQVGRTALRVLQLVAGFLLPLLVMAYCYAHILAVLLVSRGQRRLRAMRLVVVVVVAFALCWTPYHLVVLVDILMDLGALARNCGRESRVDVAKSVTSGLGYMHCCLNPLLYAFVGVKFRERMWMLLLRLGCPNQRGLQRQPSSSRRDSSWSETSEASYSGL

[12] = Fraction unbound in Beagle dog plasma; format: ADME, cell-free, Canis lupus familiaris
[13] = Apparent oral bioavailability in Beagle dog at 2 mg/kg; format: ADME, organism-based, Canis lupus familiaris; conditions: in vivo, read-out: Fapp
[14] = Apparent oral bioavailability in mouse at 5 mg/kg; format: ADME, organism-based; conditions: in vivo, read-out: Fapp
[15] = Volume of distribution at steady state in cynomolgus monkey at 0.5 mg/kg, iv; format: ADME, organism-based, Macaca fascicularis; parameters: dose 0.5 mg/kg, route intravenous; conditions: in vivo, read-out: Vdss; how it was run: as §1
[16] = Volume of distribution at steady state in rat at 0.5 mg/kg, iv; format: ADME, organism-based; parameters: dose 0.5 mg/kg, route intravenous; conditions: in vivo, read-out: Vdss; how it was run: as §1
[17] = target: T2, C-X-C chemokine receptor type 3; test: Displacement of [125I]-IP-10 from CXCR3 in presence of 100% human serum
Cynomolgus monkey = test: Hepatic blood flow in cynomolgus monkey at 0.5 mg/kg, iv; format: ADME, organism-based, Macaca fascicularis, Liver; parameters: dose 0.5 mg/kg, route intravenous; conditions: in vivo; how it was run: as §1
PBL [18] = test: Toxicity in human PBL assessed as chromosomal aberrations at 7.81 to 1000 ug/mL; format: cell-based
How it was run: (§3)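 Cultured human peripheral blood lymphocytes exposed at 7.81–1000 μg/mL, with and without S9 metabolic activation; chromosomal aberrations scored.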

[19] = Half life in mouse at 1 mg/kg, iv; format: ADME, organism-based; parameters: dose 1 mg/kg, route intravenous; conditions: in vivo; how it was run: as §1
Cytochrome P450 2D6 = Cytochrome P450 2D6 (Homo sapiens, UniProt P10635); test: Inhibition of CYP2D6; format: ADME
Sequence of Cytochrome P450 2D6 (P10635 whole entry): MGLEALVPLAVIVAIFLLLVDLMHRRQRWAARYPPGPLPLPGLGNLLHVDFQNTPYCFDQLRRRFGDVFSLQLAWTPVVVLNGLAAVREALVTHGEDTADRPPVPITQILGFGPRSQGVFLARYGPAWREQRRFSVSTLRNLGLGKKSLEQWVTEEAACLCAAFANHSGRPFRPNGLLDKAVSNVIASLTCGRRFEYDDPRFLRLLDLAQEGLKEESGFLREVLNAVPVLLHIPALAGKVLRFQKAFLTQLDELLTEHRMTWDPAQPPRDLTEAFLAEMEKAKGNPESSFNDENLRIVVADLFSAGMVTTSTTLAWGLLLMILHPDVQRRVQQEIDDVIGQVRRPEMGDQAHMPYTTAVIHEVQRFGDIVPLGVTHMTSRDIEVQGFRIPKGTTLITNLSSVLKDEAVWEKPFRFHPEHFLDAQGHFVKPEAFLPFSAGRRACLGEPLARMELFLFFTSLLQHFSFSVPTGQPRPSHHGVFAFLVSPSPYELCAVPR

Rattus norvegicus [20] = test: Clearance in rat at 0.5 mg/kg, iv; format: ADME, organism-based; parameters: dose 0.5 mg/kg, route intravenous; conditions: in vivo; how it was run: as §1
[21] = Half life in cynomolgus monkey at 0.5 mg/kg, iv; format: ADME, organism-based, Macaca fascicularis; parameters: dose 0.5 mg/kg, route intravenous; conditions: in vivo; how it was run: as §1
[22] = Mean residence time in cynomolgus monkey at 0.5 mg/kg, iv; format: ADME, organism-based, Macaca fascicularis; parameters: dose 0.5 mg/kg, route intravenous; conditions: in vivo; how it was run: as §1
[23] = Half life in rat at 0.5 mg/kg, iv; format: ADME, organism-based; parameters: dose 0.5 mg/kg, route intravenous; conditions: in vivo; how it was run: as §1
[24] = target: T2, C-X-C chemokine receptor type 3; test: Receptor occupancy of CXCR3 in human whole blood assessed as inhibition of ITAC binding by fluorescence quenching based FACS analysis
[25] = Mean residence time in rat at 0.5 mg/kg, iv; format: ADME, organism-based; parameters: dose 0.5 mg/kg, route intravenous; conditions: in vivo; how it was run: as §1
Rattus norvegicus [26] = test: Hepatic blood flow in rat at 0.5 mg/kg, iv; format: ADME, organism-based, Liver; parameters: dose 0.5 mg/kg, route intravenous; conditions: in vivo; how it was run: as §1
Mus musculus [27] = test: Hepatic blood flow in mouse at 1 mg/kg, iv; format: ADME, organism-based, Liver; parameters: dose 1 mg/kg, route intravenous; conditions: in vivo; how it was run: as §1
PBL [28] = test: Toxicity in human PBL assessed as chromosomal aberrations at 7.81 to 1000 ug/mL in the presence of S9; format: cell-based; how it was run: as §3
[29] = Fraction unbound in rat plasma; format: ADME, cell-free
Mus musculus [30] = test: Inhibition of bleomycin-induced leukocyte migration into lungs in C57BL/6 mouse lung injury model by measuring cell count in bronchoalveolar lavage fluid at 1 mg/kg, sc administered for 6 days; format: functional; conditions: route subcutaneous
How it was run: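 C57BL/6 mice given one intra-tracheal instillation of bleomycin, 1 mg/kg; compound delivered subcutaneously by osmotic mini-pump from challenge day for 6 days; cells counted in bronchoalveolar lavage on day six.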

[31] = Fraction unbound in mouse plasma; format: ADME, cell-free
[32] = Volume of distribution at steady state in mouse at 1 mg/kg, iv; format: ADME, organism-based; parameters: dose 1 mg/kg, route intravenous; conditions: in vivo, read-out: Vdss; how it was run: as §1
Canis familiaris = test: Hepatic blood flow in Beagle dog at 0.5 mg/kg, iv; format: ADME, organism-based, Canis lupus familiaris, Liver; parameters: dose 0.5 mg/kg, route intravenous; conditions: in vivo; how it was run: as §1
Blood [33] = test: Drug level in C57BL/6 mouse blood at 3 mg/kg, sc after 1 hr; format: ADME, organism-based; parameters: dose 3 mg/kg, route subcutaneous; conditions: in vivo; how it was run: as §2
Blood [34] = test: Drug level in C57BL/6 mouse blood at 1 mg/kg, sc after 1 hr; format: ADME, organism-based; parameters: dose 1 mg/kg, route subcutaneous; conditions: in vivo; how it was run: as §2
[35] = Half life in Beagle dog at 0.5 mg/kg, iv; format: ADME, organism-based, Canis lupus familiaris; parameters: dose 0.5 mg/kg, route intravenous; conditions: in vivo; how it was run: as §1
[36] = Mean residence time in Beagle dog at 0.5 mg/kg, iv; format: ADME, organism-based, Canis lupus familiaris; parameters: dose 0.5 mg/kg, route intravenous; conditions: in vivo; how it was run: as §1

Work on C[C@H](c1nc2ncccc2c(=O)n1-c1ccc(Cl)cc1)N(CC1CCS(=O)(=O)CC1)C(=O)Cc1ccc(F)c(C(F)(F)F)c1 yielded a bioavailability [1] of 69%, a Vd [2] of 1.4 L/kg and a clearance [3] of 2.17 mL/min/kg. The IC50 (Cytochrome P450 3A4) was > 10000 nM, the fraction unbound [4] was 0.037 and the bioavailability [5] was 44%. The IC50 [6] was 200 nM, the clearance [7] was 25 mL/min/kg and the Drug uptake (Blood [8]) was 5.6 mg/kg. The clearance [9] was 2 mL/min/kg, the MRT [10] was 3.9 h and the IC50 [11] was 6 nM. For the same compound, the fraction unbound [12] was 0.015, the bioavailability [13] was > 100% and the bioavailability [14] was 45%. The Vd [15] was 1.2 L/kg, the Vd [16] was 1.9 L/kg and the IC50 [17] was 12 nM. The QH (Cynomolgus monkey) was 3%, the Activity (PBL [18]) was “Non-toxic” and the half-life [19] was 4 h. For the same compound, the IC50 (Cytochrome P450 2D6) was > 10000 nM, the CL (Rattus norvegicus [20]) was 8.17 mL/min/kg and the half-life [21] was 9 h. It also gave an MRT [22] of 8.7 h, a half-life [23] of 4 h and an IC50 [24] of 9.8 nM. The MRT [25] was 3.5 h, the QH (Rattus norvegicus [26]) was 3% and the QH (Mus musculus [27]) was 3%. The Activity (PBL [28]) was “Non-toxic”, the fraction unbound [29] was 0.061 and the EC (Mus musculus [30]) was 1 mg/kg. For the same compound, the fraction unbound [31] was 0.007, the Vd [32] was 0.48 L/kg and the QH (Canis familiaris) was 82%. For the same compound, the Drug uptake (Blood [33]) was 3.4 mg/kg, the Drug uptake (Blood [34]) was 1.3 µM and the half-life [35] was 1 h. The MRT [36] was 1.1 h.
